Hits are enriched below; roughly 1.4% of the tested compounds scored in any of these assays.
EBNA-1 inhibitor: blocks EBNA-1 binding to DNA; EBNA-1 DNA binding, fluorescence polarization; inhibition, % at 14.8 µM; hit rate 0.34% among 300,000; AID 1950; in the data active = inhibition above about 28%
HCV NS3 hel inh: HCV NS3 helicase inhibition. NS3 helicase DNA unwinding, Cy5 molecular beacon fluorescence. hit rate 0.56% among 290,000. inhibition, % at 10.9 µM. AID 1800;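 active = inhibition above the mean of all tested compounds plus 3 SD, set per campaign, cut at about 35% in these data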
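Material: hepatitis C virus NS3 helicase domain fragment enzyme; measured by: Cy5 fluorescence, 0 and 60 min reads; control set: DMSO and thioflavine S; incubation: 60 min unwinding reaction at 25 °C after ATP addition; read-out basis: % inhibition from 60/0 min fluorescence ratio, DMSO 0%, thioflavine S 100%; repeats: singlicate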
ZTA counter: counter-screen for EBNA-1 inhibitors: inhibitors of Epstein-Barr virus ZTA | P03206 | ZTA-DNA binding, fluorescence polarization | inhibition, % at 11 µM | hit rate 0.15% among 320,000; in the data active = inhibition above about 33%
Target sequence (P03206 whole entry, looked up): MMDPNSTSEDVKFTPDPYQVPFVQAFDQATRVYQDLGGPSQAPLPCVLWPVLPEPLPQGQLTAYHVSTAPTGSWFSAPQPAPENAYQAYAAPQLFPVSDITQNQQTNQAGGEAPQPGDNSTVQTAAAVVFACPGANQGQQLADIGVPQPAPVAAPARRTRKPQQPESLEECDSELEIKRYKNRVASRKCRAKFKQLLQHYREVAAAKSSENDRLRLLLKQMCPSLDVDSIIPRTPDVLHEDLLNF
HCV core dimer: blocks dimerization of HCV core protein; TR-FRET GST/Flag-core106 dimerization, 1536-well; AID 1899; inhibition, % at 5 µM; hit rate 0.33% among 300,000;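 active = inhibition above the mean of all tested compounds plus 3 SD, set per screening campaign, cut at about 45% in these data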
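Assay system: GST-tagged and Flag-tagged HCV core protein residues 1-106 / Times: compound-protein-antibody incubation 4 h at 22.5 °C / Signal: time-resolved FRET, ex 340 nm, em 617 and 671 nm / Evaluation: % inhibition based on acceptor/donor emission ratio / Benchmarks: wells lacking GST-core106 and wells with excess unlabelled core106 / Repeats: singlicate, one well per compound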
UBC9 SUMO inh: inhibitors of human SUMOylation (UBC9); HTRF SUMOylation assay, SAE1/SAE2 + UBC9, in vitro; P63279; inhibition, % at 35 µM; hit rate 0.36% among 290,000; in the data active = inhibition above about 50%, passing the limit was not always enough
Target sequence (P63279 whole entry, looked up): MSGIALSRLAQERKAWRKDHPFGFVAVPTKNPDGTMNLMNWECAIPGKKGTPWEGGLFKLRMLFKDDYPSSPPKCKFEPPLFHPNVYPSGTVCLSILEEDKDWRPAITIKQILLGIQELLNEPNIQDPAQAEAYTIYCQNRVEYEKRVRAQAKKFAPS
Hits are given with their value.

`CC(NC(=O)c1cc(-c2cccnc2)nc2ccc(Br)cc12)C1CCCO1` (stereo not drawn) gave EBNA-1 inhibitor 160.0, HCV NS3 hel inh inactive, ZTA counter 150.8, HCV core dimer inactive and UBC9 SUMO inh inactive.
O=c1cc(CN2CCc3ccccc32)nc2sccn12 was read as EBNA-1 inhibitor inactive, HCV NS3 hel inh inactive, ZTA counter inactive, HCV core dimer 86 and UBC9 SUMO inh inactive.
O=[N+]([O-])c1ccc2nc(CCCc3nc4ccc([N+](=O)[O-])cc4[nH]3)[nH]c2c1 was read as EBNA-1 inhibitor inactive, HCV NS3 hel inh inactive, ZTA counter inactive, HCV core dimer inactive and UBC9 SUMO inh 69.
Screening Cc1cccc(C)c1NC(=O)c1cccc(N2C(=O)C3CCC(C)CC3C2=O)c1 (stereo not drawn) returned EBNA-1 inhibitor inactive, HCV NS3 hel inh inactive, ZTA counter inactive, HCV core dimer inactive and UBC9 SUMO inh inactive.
Screening O=C(O)c1ccc(S(=O)(=O)N2CCSCC2)cc1 returned EBNA-1 inhibitor inactive, HCV NS3 hel inh inactive, ZTA counter inactive, HCV core dimer inactive and UBC9 SUMO inh inactive.
For Cn1c(N)c(C(=O)COC(=O)c2cc(-c3ccco3)nc3ccccc23)c(=O)n(Cc2ccccc2)c1=O the results were EBNA-1 inhibitor inactive, HCV NS3 hel inh inactive, ZTA counter inactive, HCV core dimer 47 and UBC9 SUMO inh inactive.
Screening COc1ccc(-c2ccc(CCC(=O)O)n2Cc2ccco2)cc1 returned EBNA-1 inhibitor inactive, HCV NS3 hel inh inactive, ZTA counter inactive, HCV core dimer inactive and UBC9 SUMO inh inactive.
CCCCn1c(=O)[nH]c(=O)c2c1nc(-c1ccc(C#N)cc1)n2C1CCCC1 was read as EBNA-1 inhibitor inactive, HCV NS3 hel inh inactive, ZTA counter inactive, HCV core dimer 57.9 and UBC9 SUMO inh inactive.
For Cc1ccc(/C=C2\SC(=S)N(CC3CCCO3)C2=O)o1 (stereo not drawn) the results were EBNA-1 inhibitor inactive, HCV NS3 hel inh inactive, ZTA counter inactive, HCV core dimer inactive and UBC9 SUMO inh inactive.
`COc1ccc(CCNC(=O)C2CCN(C(=O)c3ccc(C(C)(C)C)cc3)CC2)cc1` gave EBNA-1 inhibitor inactive, HCV NS3 hel inh inactive, ZTA counter inactive, HCV core dimer inactive and UBC9 SUMO inh inactive.
`Cc1ccc(S(=O)(=O)c2cc3c(=O)n4ccccc4nc3n(Cc3ccco3)c2=N)cc1C` gave EBNA-1 inhibitor inactive, HCV NS3 hel inh inactive, ZTA counter inactive, HCV core dimer 70 and UBC9 SUMO inh inactive.
`COc1ccc(NC(=O)CCSc2nc(C)cs2)cc1` gave EBNA-1 inhibitor inactive, HCV NS3 hel inh inactive, ZTA counter inactive, HCV core dimer inactive and UBC9 SUMO inh inactive.
Cc1onc(-c2ccccc2)c1C(=O)Nc1sc2c(c1C(N)=O)CCC2 was read as EBNA-1 inhibitor inactive, HCV NS3 hel inh inactive, ZTA counter inactive, HCV core dimer 61.5 and UBC9 SUMO inh inactive.
Screening COc1ccc(CNC(=O)CN(C)S(=O)(=O)c2ccc3c(c2)OCCO3)cc1OC returned ZTA counter inactive.
For O=C1C=C(Nc2ccccc2)c2ccccc2C1=O the results were HCV NS3 hel inh inactive.
CC(C)=CC(=O)NCCc1ccccc1 was read as EBNA-1 inhibitor inactive, HCV NS3 hel inh inactive, ZTA counter inactive, HCV core dimer inactive and UBC9 SUMO inh inactive.
`COc1ccccc1CNC(=O)c1nccnc1CO` gave HCV NS3 hel inh inactive and UBC9 SUMO inh inactive.
For C=CCN=c1scc(-c2ccccc2)n1/N=C/c1ccccn1 the results were EBNA-1 inhibitor inactive, HCV NS3 hel inh inactive, ZTA counter 84, HCV core dimer inactive and UBC9 SUMO inh inactive.
Screening CCC(C)NC(=O)C(Sc1ccccc1)c1ccccc1 (stereo not drawn) returned EBNA-1 inhibitor inactive, HCV NS3 hel inh inactive, ZTA counter inactive, HCV core dimer inactive and UBC9 SUMO inh inactive.
`Cc1c(C(=O)Nc2ccc(F)cc2)cn2c(nc3ccccc32)c1C#N` gave EBNA-1 inhibitor inactive, HCV NS3 hel inh inactive, ZTA counter inactive, HCV core dimer inactive and UBC9 SUMO inh 53.
`Cc1ccsc1/C=C/C1=Cc2c(sc(NC(=O)CSc3n[nH]c(N)n3)c2C#N)C(C)(C)C1` gave EBNA-1 inhibitor inactive, HCV NS3 hel inh inactive, ZTA counter inactive, HCV core dimer 77 and UBC9 SUMO inh inactive.
CCCCn1c(O)c(/C=C/C=C/C=Nc2ccccc2)sc1=S was read as EBNA-1 inhibitor inactive, HCV NS3 hel inh inactive, ZTA counter inactive, HCV core dimer 62.8 and UBC9 SUMO inh inactive.
Screening CCOc1ccc2c(c1)C(NC(C)=O)C(=O)N2CCN1CCOCC1 (stereo not drawn) returned HCV NS3 hel inh inactive and UBC9 SUMO inh 57.
Screening O=c1cc(CN2CCCc3ccccc32)nc2sccn12 returned EBNA-1 inhibitor inactive, HCV NS3 hel inh inactive, ZTA counter inactive, HCV core dimer inactive and UBC9 SUMO inh inactive.
O=C(Nc1ccc(N2CCOCC2)cc1)C1CC(=O)N(c2ccccc2)C1 (stereo not drawn) was read as EBNA-1 inhibitor inactive, HCV NS3 hel inh inactive, ZTA counter inactive, HCV core dimer inactive and UBC9 SUMO inh inactive.
`Cc1cc(=O)oc2c(CN3CCCCC3)c(O)c(Cl)cc12` gave EBNA-1 inhibitor inactive, HCV NS3 hel inh inactive, ZTA counter inactive, HCV core dimer inactive and UBC9 SUMO inh inactive.
`N#CC1=C(c2ccc(-c3ccccc3)cc2)COC1=O` gave EBNA-1 inhibitor inactive, HCV NS3 hel inh inactive, ZTA counter inactive, HCV core dimer 52 and UBC9 SUMO inh inactive.
Screening CCOc1cccc(C(=O)Nc2ccc(N3CCN(S(C)(=O)=O)CC3)cc2)c1 returned EBNA-1 inhibitor inactive, HCV NS3 hel inh inactive, ZTA counter inactive, HCV core dimer inactive and UBC9 SUMO inh inactive.
`COc1ccc(-c2ccnc3nc(/N=C/N(C)C)nn23)cc1` gave EBNA-1 inhibitor inactive, HCV NS3 hel inh inactive, ZTA counter inactive, HCV core dimer inactive and UBC9 SUMO inh 57.
O=C(Nc1cccc2cccc(NC(=O)c3ccco3)c12)c1ccco1 was read as EBNA-1 inhibitor inactive, HCV NS3 hel inh inactive, ZTA counter inactive, HCV core dimer 48 and UBC9 SUMO inh inactive.
Cc1cccc(C(=O)NC2CCN(S(=O)(=O)c3ccc(F)cc3)CC2)c1 was read as EBNA-1 inhibitor inactive, HCV NS3 hel inh inactive, ZTA counter inactive, HCV core dimer inactive and UBC9 SUMO inh inactive.
CCCOc1ccc2cc(C(=O)NCc3ccccc3)c(=O)oc2c1 was read as EBNA-1 inhibitor inactive, HCV NS3 hel inh inactive, ZTA counter inactive, HCV core dimer 58 and UBC9 SUMO inh inactive.
For O=C(NC(=S)Nc1ccc(NC(=O)c2cccs2)cc1)c1cc2ccccc2o1 the results were EBNA-1 inhibitor 69, HCV NS3 hel inh inactive, ZTA counter inactive, HCV core dimer inactive and UBC9 SUMO inh inactive.
Screening CSc1ccc(CCNC(=O)c2cccc3c2C(=O)N(C2CCCCC2)C3)cc1 returned EBNA-1 inhibitor inactive, HCV NS3 hel inh inactive, ZTA counter inactive, HCV core dimer inactive and UBC9 SUMO inh inactive.
For Cc1csc(NC(=O)CCc2nc3ccccc3s2)n1 the results were EBNA-1 inhibitor inactive, HCV NS3 hel inh inactive, ZTA counter inactive, HCV core dimer 55 and UBC9 SUMO inh inactive.
